The list is not random: actives were taken first. Their share in the collection is about 4.3%.
AHR activator: AHR activators, primary screen, cell-based, luminescence, luciferase reporter, human | AHR-responsive luciferase reporter cells | 320,000 tested, 2.5% active | Aryl hydrocarbon receptor (Homo sapiens), P35869 | activation, % at 5 µM; in the data active = activation above about 47%;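 also: 0% = vehicle wells and 100% = reference agonist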
Target sequence (P35869 whole entry, looked up): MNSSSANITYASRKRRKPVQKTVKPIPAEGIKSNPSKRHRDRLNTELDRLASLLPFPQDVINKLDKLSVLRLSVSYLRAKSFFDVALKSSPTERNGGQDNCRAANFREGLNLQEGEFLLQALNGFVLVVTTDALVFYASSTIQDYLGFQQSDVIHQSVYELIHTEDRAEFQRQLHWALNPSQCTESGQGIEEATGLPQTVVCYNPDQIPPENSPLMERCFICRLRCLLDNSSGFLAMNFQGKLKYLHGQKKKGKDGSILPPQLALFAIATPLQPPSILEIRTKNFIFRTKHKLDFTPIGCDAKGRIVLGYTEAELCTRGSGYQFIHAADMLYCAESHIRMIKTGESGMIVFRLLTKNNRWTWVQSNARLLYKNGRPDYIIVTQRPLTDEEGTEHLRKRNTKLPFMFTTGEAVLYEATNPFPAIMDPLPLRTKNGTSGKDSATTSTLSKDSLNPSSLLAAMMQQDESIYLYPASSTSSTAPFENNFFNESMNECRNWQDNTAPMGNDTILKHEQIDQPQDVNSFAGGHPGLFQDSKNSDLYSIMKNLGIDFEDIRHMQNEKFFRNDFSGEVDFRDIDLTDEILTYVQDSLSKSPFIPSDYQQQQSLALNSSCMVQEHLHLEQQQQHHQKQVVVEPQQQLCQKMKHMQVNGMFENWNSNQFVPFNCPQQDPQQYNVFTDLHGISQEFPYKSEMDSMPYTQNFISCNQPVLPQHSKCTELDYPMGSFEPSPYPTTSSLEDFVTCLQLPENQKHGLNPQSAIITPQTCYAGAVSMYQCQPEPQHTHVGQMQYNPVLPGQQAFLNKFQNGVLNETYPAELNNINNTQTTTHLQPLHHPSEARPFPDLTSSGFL
SR-BI DiI inh: inhibitors of SR-BI mediated HDL lipid uptake, primary screen, ldlA[mSR-BI] cells, fluorescence, single point; ldlA[mSR-BI] CHO cells, DiI-HDL uptake fluorescence, 3 h; Scavenger receptor class B member 1 (Mus musculus), Q61009; 320,000 tested, 0.96% active; inhibition, % at 12.5 µM; AID 488896, 2010;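 active = mean replicate inhibition of at least 70% and a set share of replicates each scoring 70 or more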;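 also: 0% = median of neutral control wells and 100% = median of positive control wells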
Lipid droplet: inhibitors of hepatocyte lipid droplet formation, primary screen, imaging, high-throughput imaging, BODIPY stain; 240,000 tested, 0.4% active; inhibition, % at 6.5 µM; AML12 mouse hepatocytes, oleate lipid droplets;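 active = lipid droplet intensity inhibited by at least 50%, with more than 500 cells counted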
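Test system: AML12 mouse liver cells; schedule: overnight exposure; technique: high-content imaging of BODIPY-stained droplets and DAPI nuclei; read-out: % inhibition of corrected integrated BODIPY droplet signal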
SR-BI uptake up: activators of SR-BI mediated DiI-HDL uptake, primary screen, ldlA[mSR-BI] CHO cells, DiI fluorescence. 3 h; 100 = double the neutral-control signal. activation, % at 12.5 µM. 320,000 tested, 0.096% active;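 active = mean replicate activation of at least 60% and every replicate at or above 60%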;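 also: 0% = median plate neutral-control signal and 100% = twice that signal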
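material = CHO ldlA[mSR-BI] cells | medium = Ham's F12 with 0.5% BSA, HEPES 25 mM, pH 7.4 | reagent = fluorescent DiI-HDL, 10 µg/mL final | compound dosing = single-point compound dose | incubation = 3 h, 37 °C | measured by = bottom-read fluorescence, 550/595 nm | measure = HDL uptake via cellular fluorescence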
Yeast superoxide: reduction of superoxide in aged yeast, primary screen, HTS | S. cerevisiae aged cells, superoxide DHE fluorescence; hits give low values | superoxide response (% of plate mean), % at 10 µM | 330,000 tested, 0.18% active | AID 2690, 2010;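 active = superoxide response under a set limit, about three screen SD below normal, cut at about 65% in these data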;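 also: yeast aged for seven days with compound at 30 °C before DHE staining; 100% = average MFI of all compound-treated wells on the plate with controls excluded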
SMARCA2 activ: SMARCA2 (BRM) function activators, primary screen, cell-based, luminescence, high throughput | AID 652017, 2013 | MG213 cells, MMTV-luciferase reporter, dexamethasone, overnight | 370,000 tested, 1% active | activation, % at 9.1 µM; in the data active = activation above about 7.8%;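 also: 0% = vehicle wells and 100% = reference activator wells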
SMARCA2 act conf: SMARCA2 (BRM) function activators, confirmation, cell-based, luminescence, triplicate; MG213 cells, MMTV-luciferase with dexamethasone, overnight; MG213 cells expressing E1A, Rb sequestered; DMSO wells 0%, reference activator 100%; shares compounds with SMARCA2 activ; 3,500 tested, 30% active; activation, % at 9.1 µM;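 active = activation above its plate's cutoff, the mean activation of tested wells plus 3 SD, cut at about 7.9% in these data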
VP16 Luc act: GAL4-VP16 luciferase reporter activation, counter-screen for SMARCA2 (BRM) activator project, cell-based, pG5luc, luminescence, high throughput; HEK293 GAL4-VP16 pG5luc reporter; scaled: DMSO wells 0%, SAHA wells 100%; shares compounds with SMARCA2 activ; activation, % at 9.1 µM; 3,500 tested, 41% active;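 active = activation above the solvent-only control well mean plus 3 SD, averaged across control plates, cut at about 5.2% in these data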
Active calls of the source: *; . = not tested or not shown.

SMILES | AHR activator | SR-BI DiI inh | Lipid droplet | SR-BI uptake up | Yeast superoxide | SMARCA2 activ | SMARCA2 act conf | VP16 Luc act
O=C(NC1CCCCN(Cc2cccc(C(F)(F)F)c2)C1=O)c1cccc(C(F)(F)F)c1 (stereo unspecified) | . | . | . | . | . | -2 | . | .
COc1cc(N)c(Cl)cc1C(=O)OCC(=O)N1c2ccccc2NC(=O)C1(C)C | 0 | 50 | . | -50 | 93 | 9.1* | 0 | 0
CC(C)(C)C(=O)OC12CCCN(C1)/C(=C/c1ccccc1)C2 (stereo unspecified) | . | . | . | . | . | -5 | . | .
Cc1ccc2c(Cl)cc(Cl)c(O)c2n1 | . | -5 | . | 5 | . | 10* | -16 | 11*
CCC(=O)Oc1ccc2oc(=O)cc(C)c2c1 | 3 | -12 | -2 | 12 | 102 | 13* | -1 | 0
COc1ccc(/C=C2\CCc3ccccc3C2=O)cc1Cn1nc(C)cc1C | -1 | -9 | -8 | 9 | 110 | -2 | . | .
CCOc1ccc(N(CC(=O)Nc2c(C)n(C)n(-c3ccccc3)c2=O)S(=O)(=O)c2cccs2)cc1 | . | . | . | . | . | -5 | . | .
O=C(Cn1nnc(-c2ccccc2F)n1)Nc1ccc(Cl)c(Cl)c1 | . | . | . | . | . | -3 | . | .
CCOC(=O)C1(Cc2cccc(OC)c2)CCCN(C(=O)CCc2cccnc2)C1 (stereo unspecified) | 10 | -28 | 1 | 28 | 109 | 9.3* | 7 | 7.9*
CN(C)CCN(C(=O)c1ccco1)c1nc2cc3c(cc2s1)OCCO3 | 5 | -1 | -3 | 1 | 111 | 9.7* | 2 | 4
Cc1ccc(S(=O)(=O)NN=CC2(c3ccccc3)CC2)cc1 | . | . | . | . | . | 9.8* | -1 | -1
COc1ccc(NC(=O)CSc2c3c(nc4cc(Cl)ccc24)CCCC3)cc1OC | 2 | 58 | -2 | -58 | 97 | 9.4* | 3 | 1
CC(c1ccc(NC(=O)OC(C)(C)C)cc1)c1cn(C)c2ccccc12 (stereo unspecified) | . | . | . | . | . | 6 | . | .
O=C1c2cccc3c(N4CCCCC4)ccc(c23)C(=O)N1CCO | 7 | -6 | . | 6 | 104 | 8.5* | 7.8* | 8.6*
COc1ccc2sc(-c3ccccc3OC)c(-c3ccc(OC)nc3)c2c1 | 24 | 33 | . | -33 | 74 | 1 | . | .
O=C1NC(NS(=O)(=O)c2ccccc2)(C(F)(F)F)C(=O)N1Cc1ccccc1 (stereo unspecified) | 0 | -5 | 14 | 5 | 90 | 1 | . | .
O=[N+]([O-])c1ccc(/C=N/N=C/c2ccc([N+](=O)[O-])o2)o1 | . | 15 | -5 | -15 | . | 19* | -14 | -2
CC(=O)Nc1ccc(OCC(C)CN2CCC(C(O)(c3ccccc3)c3ccccc3)CC2)cc1 (stereo unspecified) | . | . | . | . | . | -2 | . | .
CC(C)CCN(C)C1CCN(C(=O)NCc2ccccc2)CC1 | . | . | . | . | . | -8 | . | .
COc1ccc(C2CC(=O)N(C)c3ccccc3S2)cc1OC (stereo unspecified) | 17 | 15 | 7 | -15 | 100 | 10* | 12* | 9.6*
c1coc(CNc2nc3ccccc3s2)c1 | 21 | . | -6 | . | 86 | 9.7* | 15* | 12*
COc1cc(OC)c(OC)cc1CNCCNC(=O)c1ccco1 | -1 | . | 0 | . | 112 | 9.2* | 0 | -1
Cc1cc(C)cc(NC(=O)CCN2CC(C)OC(C)C2)c1 (stereo unspecified) | 2 | 2 | . | -2 | 93 | 8.4* | -3 | 2
CC1(CCCN2C(=O)c3ccccc3C2=O)OCCO1 | 0 | . | . | . | 92 | 10* | 5 | 4
